For 37 variants, yeast fitness results are on record in the RNAGym collection of RNA variant scans (doi:10.1126/science.aae0568).

This sample holds only a part of the variants without activity. A value given as a limit tells only on which side of the number the result lay.

First the molecules themselves.
B1: tRNA (parent)
chain: GUUCCGUUGGCGUAAUGGUAACGCGUCUCCCUCCUAAGGAGAAGACUGCGGGUUCGAGUCCCGUACGGAACG

The variants in the data set derive from B1. Put plainly: yeast fitness relative to wild type (ratio to wild type); higher = fitter; tRNA-Arg(CCU), competitive growth, 37 C, YPD. The method in brief:
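A pool of Saccharomyces cerevisiae strains, each with a tRNA-Arg(CCU) gene variant at the native genomic locus, was competed in YPD at 37°C for 24 hours across six parallel replicates. The variants had been chemically synthesised at a 3% per-site mutation rate over 69 sites, and gene amplicons before and after competition were read by 100-nucleotide paired-end sequencing. Darwinian fitness relative to wild type rested on changes in genotype frequencies. Genotypes required ≥ 100 starting reads, and estimates < 0.5 were set to 0.5.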
On to GUUCCGUUGGCGUAAUGAUAACGCGUCUCCCUCCUAAGGAAAAGACUGCGGGUUCGAGUCCCGUAGGGAACG, for which the yeast fitness was at most 0.5.
GUUCCGUUGGCGUAAUGAUAACGCGUCUCCCUCCUAAGGAGAAGACUGCGGAUUCGAGUCCCGUCCGGAACG: the yeast fitness was at most 0.5.
For GUUCCGUUGGCGUAAUGAUAACGCGUCUCCCUCCUAAGGAGAAGACUGGGGGUUCGAGUGCCGUACGGAACG, the yeast fitness was at most 0.5.
Consider GUUCCGUUGGCGUAAUGAUAACGCGUCUCCCUCCUAAGGAGAAGACUGCGGGUUCGAGUCCGGUACGGAACG, for which the yeast fitness worked out at 0.676.
Regarding GUUCCGUUGGCGUAAUGAUAACGCGUCUCCCUCCUAAGGAGAAGACUGCGGGUUCGAGUCCUGUACGGAACG, the yeast fitness was determined as 0.712.
With GUUCCGUUGGCGUAAUGAUAACGCGUCUCCCUCCUAAGGAGAAGACUGGGGGUUCGAGUCCCGUACGGAACG, the yeast fitness was found to be 0.74.
As for GUUCCGUUGGCGUAAUGAUAACGCGUCUCCCUCCUAAGGAGAAGACUGAGGGUUCGAGUCCCGUACGGAACG, the yeast fitness was found to be 0.606.
In the case of GUUCCGUUGGCGUAAUGAUAACCCGUCUCGCUCCUUAGGAGAAGACUGCGGGUUCGAGUGCCGUACGGAACG, the yeast fitness was at most 0.5.
On to GUUCCGUUGGCGUAAUGAUAACGCGUCUCCCUCCUAAGGAGAAGACUGCGGCUUCGAGUCCCGUACUGUACG, for which the yeast fitness is at most 0.5.
Under GUUCCGUUGGCGUAAUGAUAACGCGUCUCCCUCCUAAGGAGAAGACUGCGGGUUCGAGUCUCGUACGGAACG stands 0.696.
On to GUUCCGUUGGCGUAAUGAUAACGCGUCUCCCUCCUAAGGAGAAGACUGCGGGUUCGAGUCGCGUACGGAACG, for which the yeast fitness amounted to 0.681.
Under GUUCCGUUGGCGUAAUGAUAACGCGUCUCCCUCUUAAGGAGACGACUGCGGGGUCGAGUCCCGUACGCAACG stands at most 0.5; under GUUCCGUUGGCGUAAUGAUAACACGUCUCCCUACUAAGGAGAAGACUGCGGGUUCGAGUCCCGUCCGGAACG, 0.624; under GUUCCGUUGGCGUAAUGAUAACGCGUCUCCCUCUUAAGGAGACGACUGCGGGGUCGAGUCCCGUACGGAACG, at most 0.5.
Turning to GUUCCGUUGGCGUAAUGAUAACGCGUCUCCCUCCUAAGGAGAAGAAUGCGGGUUCGAGUCCCGCACGGAACG, the yeast fitness turned out to be 0.535.
On to GUUCCGUUGGCGUAAUGAUAACGCGUCUCCCUCUCAAGGAGAAGACUGCGGGUUCGAGUCCCGUACGGAACG, for which the yeast fitness was at most 0.5.
In the case of GUUCCGUUGGCGUAAUGAUAACGCGUCUCCCUCCUAAGGAGAAGAGUGCGGGUUCGAGUCCCGUUCGGAACG, the yeast fitness worked out at 0.697.
Regarding GUUCCGUUGGCGUAAUGAUAACGCGUCUCCCUCUUAAGGAGACGAGUGCGGGUUCGAGUCCCGUACGGAACG, the yeast fitness is at most 0.5.
GUUCCGUUGGCGUAAUGAUAACGCAUCUCCCUCCUAAAGAGAAGACUGCGGGUUCGGGUCCCGUACGGAACG: the yeast fitness was at most 0.5.
For the variant GUUCCGUUGGCGUAAUGAUAACGCGUCUCCCUCCUAAGGAGAAAACUGCGGGUUCGAGUCCUGUACGGAACG, the yeast fitness is at most 0.5.
Regarding GUUCCGUUGGCGUAAUGAUAACGCGUCUCCCUCAUAUGGAGAAGACUGCGGGUUCGAGUCCCGUACGGAACG, the yeast fitness was at most 0.5.
Take GUUCCGUUGGCGUAAUGAUAACGCGUCUCCCUCCUAAGGAGAAGACUACGGGUUCGAGUCCCGUACGGAACG: the yeast fitness was 0.765.
Turning to GUUCCGUUGGCGUAAUGAUAACGCGUCUCCCUCAUAAGGAGAAGAUUGCGGGUUCGAGUCCCGUACGGAACG, the yeast fitness is 0.692.
GUUCCGUUGGCGUAAUGAUAACGCGUCUCCCUCCUAAGGAGAAGACUGCCGGUUCGACUUCCGUAGGGAACG: the yeast fitness is at most 0.5.
In the case of GUUCCGUUGGCGUAAUGAUAACGCAUCUCCCUCCUAAGGAGAAGAUUGCGGGUUGGAGUCCCGUACGGCACG, the yeast fitness is at most 0.5.
As for GUUCCGUUGGCGUAAUGAUAACGCGUCUCCCUCCUAAGGAGAAGACUGCGCGUUCGAGUCCCGUUCGGAACG, the yeast fitness was at most 0.5.
For GUUCCGUUGGCGUAAUGAUAACGCGUCUCCCUCCUAAGACGAAGACUGCGGGUUCGAGUCCCGUACGGAUCG, the yeast fitness is at most 0.5.
Consider GUUCCGUUGGCGUAAUGAUAACGCGUCUCCCUCCUAAGGACAAGACUGCGGGUUCGAGUCCCGUACGGAACG, for which the yeast fitness was 0.658.
Under GUUCCGUUGGCGUAAUGAAAACGCGUCUCCCUCCUAAGGAGAAGACUGCGGGUUCGAGUCGCGUACGGAACG stands at most 0.5.
Under GUUCCGUUGGCGUAAUGAAAACGCGUCUCCCUCCUAAGGAGAAGACUGCGCGUUCGAGUCCCGCACGGAACG stands at most 0.5; under GUUCCGUUGGCGUAAUGAUAACGCGUCUCCCUCCUAAGCAGAAGACUGCGGGUUCGAGUCCCGUACGGAACG, 0.757.
Take GUUCCGUUGGCGUAAUGAUAACGCGUCUCCCUCCUAAGGAGAAGACUGCGGGUUCGAGUUCCGUGCGGAACG: the yeast fitness was at most 0.5.
On to GUUCCGUUGGCGUAAUGAUAACGCGUCUCCCUCCUAAGGAGAAGACUGCGAGUUCGAGUCCCGUACGGAACG, for which the yeast fitness amounted to 0.625.
As for GUUCCGUUGGCGUAAUGAUAACGCGUCUCCCUCAUAAGGAGAAGACUGCGGGUUCGAGUACCGUACGGAACG, the yeast fitness is at most 0.5.
GUUCCGUUGGCGUAAUGAUAACGCGUCUCCCUCCUAAGGAGAAGACUGCGGAUUGGAGUCCCGUACGGAACG: the yeast fitness worked out at 0.571.
For GUUCCGUUGGCGUAAUGAUAACGCGUCUCCCUCCUAAGGACAAGACUGCGGGAUCGAGUCCCGUACGGAACG, the yeast fitness came to 0.557.
Under GUUCCGUUGGCGUAAUGAUAACCCGUCUUCGUCCUAAGGAGAAGACUGCGGGUUCGAGUCCCGUACGGAACG stands at most 0.5.
